Measured values gathered from unrelated publications.
Protocols differ between the studies behind these lines.
Target: Cyclin-dependent kinase 16 (CDK16, Homo sapiens, UniProt Q00536)

SMILES | assay | conditions | remaining binding [%]
C[C@@H]1CN(c2ccc3ncc(-c4ccc5[nH]nc(C6CC6)c5c4)n3n2)C[C@H](C)O1 | binding, competition with immobilised ligand | 50 nM | 98
CSc1cccnc1N1CCN(Cc2nc3ccccc3[nH]2)CC1 | cell-free assay, competition with immobilised ligand | 1 µM | 81
C[C@@H](c1ccc(-n2cnc3c(N)ncnc32)cc1)N1CCc2nn(C)c(Cc3ccccc3)c2C1=O | binding, competition with immobilised ligand | 0.1 µM | 67
CN(c1ccnc(CNc2nc(Nc3ccc4c(c3)CC(=O)N4)ncc2C(F)(F)F)n1)S(C)(=O)=O | cell-free assay, competition with immobilised ligand | 1 µM | 82
O=C(NCC1CCOCC1)c1n[nH]cc1NC(=O)c1c(F)cccc1F | binding, competition with immobilised ligand | 1 µM | 57
CN(CCCC(F)(F)F)c1nccc(-c2cnn3ncccc23)n1 | binding | 1 µM | 100
O=C(c1ccc(Nc2ncc(Cl)c(-c3ccc(Cl)s3)n2)cc1)N1CCC(N2CCCC2)CC1 | binding, competition with immobilised ligand | 1 µM | 0.2
Cc1noc([C@H]2C[C@@H](c3ccc(C(F)(F)F)cc3)CN(C(=O)N3CCS(=O)(=O)C3)C2)n1 | cell-free assay, competition with immobilised ligand | 1 µM | 100
CN(c1nccc(-c2cnn3ncccc23)n1)C1CC1 | binding | 1 µM | 100
c1cncc(-c2cccc(Nc3nccc(NC4CCCCC4)n3)c2)c1 | binding, competition with immobilised ligand | 10 µM | 95
Nc1ncc2c(n1)-c1c([nH]c3ccc(C#CC4CC4)cc13)CCCC2 | binding, competition with immobilised ligand | 1 µM | 100
CCN1CCN(Cc2ccc(C(=O)Nc3ccc(C)c(Oc4ccc5c(c4)CC(=O)N5)c3)cc2C(F)(F)F)CC1 | binding, competition with immobilised ligand | 1 µM | 100
COc1ccnn2ncc(-c3ccnc(N(C)C)n3)c12 | binding | 1 µM | 100
C=CC(=O)N1CCC(C(=O)NCC(=O)N2CCN(c3nc(-c4cnc(N)nc4C(F)F)nc(N4CCOCC4)n3)CC2)CC1 | binding, competition with immobilised ligand | 1 µM | 100
O=C(c1ccc(Nc2nccc(-c3cc4ccccc4s3)n2)cc1)N1CCC(N2CCCC2)CC1 | binding, competition with immobilised ligand | 1 µM | 58
COCCOc1nc(-c2ccc(Cl)nc2)nc2c1CN(C(=O)c1ncn3ccccc13)CC2 | cell-free assay, competition with immobilised ligand | 0.1 µM | 100
CN(C)c1ncc(F)c(-c2cnn3ncccc23)n1 | binding | 1 µM | 96
Cc1c(NC(=O)c2cc(C(N)=O)nc3cc(F)ccc23)c(C(F)(F)F)nn1Cc1ccc(C(C)(C)C)cc1 | cell-free assay, competition with immobilised ligand | 1 µM | 100
C[C@H]1CCN(c2nccc(-c3cnn4ncccc34)n2)C1 | binding | 1 µM | 95
Cc1cnc(Nc2ccc(C(=O)N3CCC(N4CCCC4)CC3)cc2)nc1-c1cc2ccccc2s1 | binding, competition with immobilised ligand | 1 µM | 3.9
O=C(O)[C@@H]1[C@@H](Cn2nnc3ccccc3c2=O)CC[C@H]1C(=O)c1ccc(OCCC2CCOCC2)cc1 | cell-free assay, competition with immobilised ligand | 1 µM | 100
CC1CCCN1c1nccc(-c2cnn3ncccc23)n1 (stereo not shown) | binding | 1 µM | 100
COc1cnc(Nc2cccc(S(N)(=O)=O)c2)nc1N1CCN(c2ccccc2)CC1 | binding, competition with immobilised ligand | 1 µM | 79
c1ccc(N2CCN(Cc3nc4ccccc4[nH]3)CC2)nc1 | binding, competition with immobilised ligand | 1 µM | 100
N[C@@H]1CCN(c2nccc(-c3cnn4ncccc34)n2)C1 | binding | 1 µM | 95
